Activity calls are given as the source filed them.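 The calls were made as follows: active = toxic dose divided by the dose restoring drug killing exceeds 10, where toxic dose is under 15 µM; inactive = the rest.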
Tested on: Jurkat/DNR + daunorubicin, trypan blue viability, 3 d
Test: chemoreversal in ABCB1-expressing Jurkat/DNR cells – cell-based, trypan blue viability, SAR set 2, SAR follow-up (AID 504476)
Conditions: for CC50: measured here: TD50 toxicity without chemotherapeutic
In short: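 System: Jurkat/DNR cells. Amount: 100,000 cells per mL. Probe or stimulus: daunorubicin held at a fixed, constant concentration. Dosing: test compound spanning 3 logs, 1 to 100 µM. Incubation: 3-day compound exposure alongside daunorubicin. Detection: trypan blue counts by microscopy. Read-out basis: concentration halving cell viability.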

SMILES | EC50 | CC50 [µM]
CC(=O)N1CCN(c2cc(-c3ccco3)nc3cc(-c4cccc(Cl)c4)nn23)CC1 | 0.08 µM | 17.6
COc1cccc(-c2cc(N3CCN(C(=O)c4ccoc4)CC3)n3nc(-c4ccccc4)cc3n2)c1 | 0.18 µM (inactive) | 5.7
O=C(c1ccoc1)N1CCN(c2cc(-c3ccoc3)nc3cc(-c4ccccc4)nn23)CC1 | 0.42 µM (inactive) | 7.3
Cc1ccc(-c2cc3nc(-c4ccco4)cc(N4CCN(Cc5ccoc5)CC4)n3n2)cc1 | 0.35 µM (inactive) | 12.5
COc1ccc(-c2cc3nc(-c4ccco4)cc(N4CCN(C(=O)c5ccoc5)CC4)n3n2)cc1 | 5.77 µM | > 100
CC(=O)N1CCN(c2cc(-c3ccco3)nc3cc(-c4ccccc4)nn23)CC1 | 0.19 µM (inactive) | 10.1
COc1cccc(-c2cc3nc(-c4ccco4)cc(N4CCN(C(C)=O)CC4)n3n2)c1 | 0.32 µM | 49.3
O=C(c1ccoc1)N1CCCN(c2cc(-c3ccco3)nc3cc(-c4ccccc4)nn23)C1 | 0.35 µM (inactive) | 12
COc1ccccc1-c1cc(N2CCN(C(=O)c3ccoc3)CC2)n2nc(-c3ccccc3)cc2n1 | 0.17 µM (inactive) | 3.7
O=C(c1ccoc1)N1CCN(c2cc(-c3ccco3)nc3cc(-c4ccco4)nn23)CC1 | 0.19 µM (inactive) | 1.93

Reference: PubChem BioAssay AID504476 (NMMLSC, 2011)
